Laboratory results published in ChEMBL document CHEMBL1143257, “Structure-activity relationships of novel HIV-1 protease inhibitors containing the 3-amino-2-chlorobenzoyl-allophenylnorstatine structure” (Bioorg Med Chem, 2008).

Key:
[1] = system: Human immunodeficiency virus 1; experiment: Antiviral activity against HIV1 mutant strain 2; format: functional, organism-based
Summary of the method: (§1)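 PhenoSense phenotypic assay. Strain 2 protease carries L10I, G16A, K45V, F53L, I54V, K55N, D60E, L63P, A71V, I72K, V77I, V82F, I84V, L90M, I93L. EC50 in µM. Fold change is versus the wild-type EC50.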

[2] = system: Human immunodeficiency virus 1; experiment: Antiviral activity against HIV1 mutant strain 1; format: functional, organism-based
Summary of the method: (§2)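 PhenoSense phenotypic susceptibility assay on multi-drug-resistant clinical HIV-1 protease variant strains, run in parallel with a wild-type reference. EC50 read in µM. Fold change is mutant EC50 divided by wild-type EC50.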

[3] = system: Human immunodeficiency virus 1; experiment: Antiviral activity against HIV1 mutant strain 3; format: functional, organism-based
[4] = system: Human immunodeficiency virus 1; experiment: Antiviral activity against HIV1 mutant strain 6; format: functional, organism-based
[5] = system: Human immunodeficiency virus 1; experiment: Antiviral activity against wild type HIV1; format: functional, organism-based
[6] = system: Human immunodeficiency virus 1; experiment: Antiviral activity against HIV1 3B; format: functional, organism-based; conditions: Human immunodeficiency virus 1, 3B
[7] = system: Human immunodeficiency virus 1; experiment: Antiviral activity against HIV1 mutant strain 7; format: functional, organism-based
Summary of the method: (§3)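 PhenoSense phenotypic assay. Strain 7 protease mutations include T4A, L10I, K20R, L23I, L33F, E35D, M36I, K43T, M46L. EC50 in µM. Fold change is versus the wild-type EC50.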

[8] = system: Human immunodeficiency virus 1; experiment: Antiviral activity against HIV1 mutant strain 5; format: functional, organism-based
[9] = system: Human immunodeficiency virus 1; experiment: Antiviral activity against HIV1 mutant strain 4; format: functional, organism-based
[10] = system: Human immunodeficiency virus 1; experiment: Antiviral activity against HIV1 3B in presence of 50% human serum; format: functional, organism-based; conditions: Human immunodeficiency virus 1, 3B
[11] = system: Human immunodeficiency virus 1; experiment: Ratio of EC50 for HIV1 mutant strain 2 to EC50 for wild type HIV1; format: functional; summary of the method: as §1
[12] = system: Human immunodeficiency virus 1; experiment: Ratio of EC50 for HIV1 mutant strain 1 to EC50 for wild type HIV1; format: functional; summary of the method: as §2
[13] = system: Human immunodeficiency virus 1; experiment: Ratio of EC50 for HIV1 mutant strain 5 to EC50 for wild type HIV1; format: functional
[14] = system: Human immunodeficiency virus 1; experiment: Ratio of EC50 for HIV1 mutant strain 4 to EC50 for wild type HIV1; format: functional
[15] = system: Human immunodeficiency virus 1; experiment: Ratio of EC50 for HIV1 mutant strain 7 to EC50 for wild type HIV1; format: functional; summary of the method: as §3
Protease = Protease (Human immunodeficiency virus 1, UniProt Q9YQ12); experiment: Inhibition of HIV1 protease
Chain of Protease (Q9YQ12 whole entry): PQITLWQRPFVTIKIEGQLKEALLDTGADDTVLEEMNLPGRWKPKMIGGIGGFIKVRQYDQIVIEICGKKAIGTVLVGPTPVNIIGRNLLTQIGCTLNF

[16] = system: Human immunodeficiency virus 1; experiment: Ratio of EC50 for HIV1 mutant strain 3 to EC50 for wild type HIV1; format: functional
[17] = system: Human immunodeficiency virus 1; experiment: Ratio of EC50 for HIV1 mutant strain 6 to EC50 for wild type HIV1; format: functional
[18] = Metabolic stability in human liver microsomes assessed as compound remaining at 5 uM in presence of UDPGA by RP-HPLC; format: ADME, Microsome; conditions: read-out: Stability
Summary of the method: (§4)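 Test drug at 5 µM incubated with liver microsomes (0.5 mg/ml) plus cofactor (1 mM NADPH or 5 mM UDPGA) at 37 °C for 30 min. Residual drug measured by RP-HPLC. Values are the mean percent remaining of duplicates.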

[19] = Metabolic stability in human liver microsomes assessed as compound remaining at 5 uM in presence of NADPH by RP-HPLC; format: ADME, Microsome; conditions: read-out: Stability; summary of the method: as §4
Liver [20] = experiment: Metabolic stability in dog liver microsomes assessed as compound remaining in presence of NADPH by RP-HPLC; format: ADME, Canis lupus familiaris, Microsome; summary of the method: as §4
[21] = AUC in Beagle dog at 15 mg/kg, po; format: ADME, organism-based, Canis lupus familiaris; parameters: dose 15 mg/kg, route oral; conditions: plasma
[22] = Oral bioavailability in Beagle dog at 15 mg/kg; format: ADME, organism-based, Canis lupus familiaris; conditions: in vivo
[23] = Plasma clearance in Beagle dog at 15 mg/kg, iv; format: ADME, organism-based, Canis lupus familiaris; parameters: dose 15 mg/kg, route intravenous
[24] = Cmax in Beagle dog at 15 mg/kg, po; format: ADME, organism-based, Canis lupus familiaris; parameters: dose 15 mg/kg, route oral; conditions: in vivo
[25] = Tmax in Beagle dog at 15 mg/kg, po; format: ADME, organism-based, Canis lupus familiaris; parameters: dose 15 mg/kg, route oral; conditions: in vivo
[26] = Volume of distribution at steady state in Beagle dog at 15 mg/kg, iv; format: ADME, organism-based, Canis lupus familiaris; parameters: dose 15 mg/kg, route intravenous; conditions: in vivo, read-out: Vdss
Liver [27] = experiment: Metabolic stability in dog liver microsomes assessed as compound remaining in presence of UDPGA by RP-HPLC; format: ADME, Canis lupus familiaris, Microsome; summary of the method: as §4
[28] = Plasma concentration in Beagle dog at 15 mg/kg, po after 12 hrs; format: ADME, organism-based, Canis lupus familiaris; parameters: dose 15 mg/kg, route oral

| SMILES | EC50 [1] [nM] | EC50 [2] [nM] | EC50 [3] [nM] | EC50 [4] [nM] | EC50 [5] [nM] | EC50 [6] [nM] | EC50 [7] [nM] | EC50 [8] [nM] | EC50 [9] [nM] | EC50 [10] [nM] | Ki (Protease) [nM] | remaining at 5 µM [18] [%] | remaining at 5 µM [19] [%] | other results |
| --- | --- | --- | --- | --- | --- | --- | --- | --- | --- | --- | --- | --- | --- | --- |
| CC(C)(C)NC(=O)[C@@H]1C[C@@H]2CCCC[C@@H]2CN1C[C@@H](O)[C@H](Cc1ccccc1)NC(=O)[C@H](CC(N)=O)NC(=O)c1ccc2ccccc2n1 | 97 | > 500 | > 500 | 158 | 1.9 | 7 | 141 | > 500 | > 500 | 50 |  |  |  |  |
| CC(C)CN(C[C@@H](O)[C@H](Cc1ccccc1)NC(=O)O[C@H]1CCOC1)S(=O)(=O)c1ccc(N)cc1 | 350 | 98 | 143 | 432 | 14 | 16 | 165 | 615 | 51 | 95 | 0.359 |  |  | Ratio EC50 [11]: 25; Ratio EC50 [12]: 7; Ratio EC50 [13]: 43; Ratio EC50 [14]: 4; Ratio EC50 [15]: 12; Ratio EC50 [16]: 10; Ratio EC50 [17]: 30 |
| CCOc1ccc(C[C@H](NC(=O)c2cccc(N)c2Cl)[C@H](O)C(=O)N2CSC(C)(C)[C@H]2C(=O)NCc2c(C)cccc2C)cc1 |  |  |  |  |  | 20 |  |  |  | 66 | 0.152 | > 95 | 54 |  |
| COc1cccc(C[C@H](NC(=O)c2cccc(N)c2Cl)[C@H](O)C(=O)N2CSC(C)(C)[C@H]2C(=O)NCc2ccccc2C)c1 |  |  |  |  |  | 21 |  |  |  | 138 | 0.255 | 93 | 66 |  |
| Cc1ccccc1CNC(=O)[C@H]1N(C(=O)[C@@H](O)[C@H](Cc2ccc3c(c2)OCO3)NC(=O)c2cccc(N)c2Cl)CSC1(C)C |  |  |  |  |  | 20 |  |  |  | 77 | 0.163 | > 95 | 74 |  |
| CCOc1ccc(C[C@H](NC(=O)c2cccc(N)c2Cl)[C@H](O)C(=O)N2CSC(C)(C)[C@H]2C(=O)NCc2ccccc2C)cc1 |  |  |  |  |  | 6 |  |  |  | 35 | 0.31 | 89 | 65 |  |
| COc1cccc(C[C@H](NC(=O)c2cccc(N)c2Cl)[C@H](O)C(=O)N2CCC(C)(C)[C@H]2C(=O)NCc2c(C)cccc2C)c1 |  |  |  |  |  | 36 |  |  |  | 87 | 0.75 | > 95 | 83 | Stability (Liver [20]): 69%; AUC [21]: 36.7 µM·h; bioavailability [22]: 146%; clearance [23]: 16.7 mL/min/kg; Cmax [24]: 5 µM; Tmax [25]: 1 h; Vd [26]: 1.9 L/kg; Stability (Liver [27]): > 95%; concentration at 12 h [28]: 710 nM |
| COc1ccc(C[C@H](NC(=O)c2cccc(N)c2Cl)[C@H](O)C(=O)N2CSC(C)(C)[C@H]2C(=O)NCc2ccccc2C)cc1 |  |  |  |  |  | 18 |  |  |  | 88 | 0.311 | > 95 | 60 |  |
| Cc1cccc(C)c1CNC(=O)[C@H]1N(C(=O)[C@@H](O)[C@H](Cc2ccc3c(c2)OCO3)NC(=O)c2cccc(N)c2Cl)CSC1(C)C |  |  |  |  |  | 17 |  |  |  | 20 | 0.07 | > 95 | 53 |  |
| Cc1ccccc1CNC(=O)[C@H]1N(C(=O)[C@@H](O)[C@H](Cc2ccccc2)NC(=O)c2cccc(N)c2Cl)CSC1(C)C |  |  |  |  |  | 77 |  |  |  | 165 | 0.353 | > 95 | 46 |  |
| COc1ccc(C[C@H](NC(=O)c2cccc(N)c2Cl)[C@H](O)C(=O)N2CCC(C)(C)[C@H]2C(=O)NCc2c(C)cccc2C)cc1 |  |  |  |  |  | 40 |  |  |  | 80 | 0.804 | > 95 | 63 |  |
| COc1ccc(C[C@H](NC(=O)c2cccc(N)c2Cl)[C@H](O)C(=O)N2CSC(C)(C)[C@H]2C(=O)NCc2c(C)cccc2C)cc1 |  |  |  |  |  | 24 |  |  |  | 14 | 0.138 | > 95 | 58 |  |
| CCOc1ccc(C[C@H](NC(=O)c2cccc(N)c2Cl)[C@H](O)C(=O)N2CCC(C)(C)[C@H]2C(=O)NCc2c(C)cccc2C)cc1 |  |  |  |  |  | 63 |  |  |  | 270 | 0.861 | > 95 | 53 |  |
| CC(C)(C)NC(=O)[C@@H]1CN(Cc2cccnc2)CCN1C[C@@H](O)C[C@@H](Cc1ccccc1)C(=O)N[C@H]1c2ccccc2C[C@H]1O | 464 | 401 | 753 | 819 | 7.6 | 23 | 145 | > 1500 | 113 | 87 |  |  |  |  |
| Cc1c(O)cccc1C(=O)N[C@@H](CSc1ccccc1)[C@H](O)CN1C[C@H]2CCCC[C@H]2C[C@H]1C(=O)NC(C)(C)C | 346 | 452 | 413 | > 1500 | 5.4 | 19 | 515 | 776 | > 1500 | 293 | 0.931 |  |  | Ratio EC50 [11]: 64; Ratio EC50 [12]: 82; Ratio EC50 [13]: 141; Ratio EC50 [14]: >273; Ratio EC50 [15]: 94; Ratio EC50 [16]: 75; Ratio EC50 [17]: >273 |
| CC(C)c1nc(CN(C)C(=O)N[C@H](C(=O)N[C@@H](Cc2ccccc2)C[C@H](O)[C@H](Cc2ccccc2)NC(=O)OCc2cncs2)C(C)C)cs1 [RITONAVIR] | > 3000 | 1730 | > 3000 | > 3000 | 16 | 2 | > 3000 | > 3000 | 1000 | 41 |  |  |  |  |
